Most compounds without a hit are left out; they make up all but 3.4% or so of the library.
TAAR1 antagonist: antagonists of human TAAR1. Q96RJ0. CHO RD-HGA16 TAAR1, Fluo-8 calcium fluorescence, antagonist. inhibition, % at 3 µM. 360,000 tested, 1.5% active;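 active = inhibition above a per-plate cutoff, the mean inhibition of test compounds on that plate plus 3 SD, cut at about 49% in these data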;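 also: 0% = DMSO plus EC80 beta-PEA response and 100% = DMSO alone without agonist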
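test system = CHO RD-HGA16 cells bearing hTAAR1 | replication = singlicate | controls = DMSO-only wells and EC80 β-PEA-stimulated wells | reagent = EC80 β-phenethylamine stimulus | read-out basis = percent inhibition of PEA-evoked calcium signal, max/basal emission ratio | schedule = seeding 17-24 h prior, 75-min 37 °C, 30-min RT dye loading | signal = kinetic Fluo-8 calcium fluorescence measurement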
M1 antag: blocks human M1 muscarinic receptor; P11229; CHO-K1 hM1, Fluo-8 calcium fluorescence, ACh EC80 antagonist; inhibition, % at 3 µM; 360,000 tested, 1.3% active; AID 588852;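 active = percent inhibition above its own plate's cutoff, namely the mean of that plate's compound wells plus 3 SD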;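 also: peak over basal fluorescence ratio during 140 s after agonist addition; 0% = ACh EC80 plus DMSO and 100% = DMSO alone without agonist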
Target sequence (P11229 whole entry, looked up): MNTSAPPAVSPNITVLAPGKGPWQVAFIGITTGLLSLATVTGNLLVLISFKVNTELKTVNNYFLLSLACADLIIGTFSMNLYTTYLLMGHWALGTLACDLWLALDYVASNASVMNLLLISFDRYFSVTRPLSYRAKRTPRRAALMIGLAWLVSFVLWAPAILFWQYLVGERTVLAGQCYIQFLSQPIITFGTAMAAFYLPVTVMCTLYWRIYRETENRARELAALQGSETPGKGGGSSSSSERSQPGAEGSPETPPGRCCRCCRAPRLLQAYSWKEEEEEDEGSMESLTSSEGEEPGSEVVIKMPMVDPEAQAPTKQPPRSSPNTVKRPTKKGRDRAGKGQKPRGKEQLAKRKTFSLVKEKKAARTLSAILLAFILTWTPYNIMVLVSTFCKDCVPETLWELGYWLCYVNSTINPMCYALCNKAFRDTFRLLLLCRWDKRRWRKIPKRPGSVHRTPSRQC
M1 ag: agonists of human M1 muscarinic receptor; activation, % at 3 µM; CHO-K1 hM1, Fluo-8 calcium fluorescence, agonist mode; 0% DMSO, 100% acetylcholine EC100; AID 588814; 360,000 tested, 0.33% active; P11229;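 active = activation above the run's mean compound activation plus 3 SD, cut at about 16% in these data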;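 also: peak over basal fluorescence ratio within a 140 s kinetic read after compound addition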
CHRM1 PAM: potentiates human M1 receptor response to acetylcholine; CHO-K1 hM1, Fluo-8 calcium fluorescence, ACh EC20; 0% = ACh EC20, 100% = maximal ACh; activation, % at 3 µM; 360,000 tested, 0.088% active; in the data active = activation above about 19%, passing the limit was not always enough
TAAR1 ag: agonists of human TAAR1; activation, % at 3 µM; AID 624467; 360,000 tested, 0.99% active; CHO RD-HGA16 TAAR1, Fluo-8 calcium fluorescence; vehicle wells 0%, saturating PEA agonist 100%; Q96RJ0;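 active = activation above the mean activation of all test compounds in the run plus 3 SD, cut at about 38% in these data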
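System: CHO-derived RD-HGA16 cells with stable Gα16 and human TAAR1. Times: 17-24 h plating, Fluo-8 75 min 37 °C, 30 min RT. Measured by: calcium-sensitive Fluo-8 signal, excitation 470-495, emission 515-575 nm. Read-out basis: % activation relative to PEA EC100 response. Control set: DMSO and PEA EC100. Repeats: no replicates (n 1).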
Active calls of the source: *.

What do the screens show for `OC1CCC(Nc2ccn3nc(-c4cccc(OCc5ccccc5)c4)cc3n2)CC1` (stereo unspecified)?
TAAR1 antagonist: 53*; M1 antag: 20; M1 ag: 7; CHRM1 PAM: -8; TAAR1 ag: 15

Results for CCOC(=O)/C(=C/C=C1\Sc2cc(OCC)c(OCC)cc2N1CC)C(C)=O ?
TAAR1 antagonist: 73*; M1 antag: 27; M1 ag: 70*; CHRM1 PAM: -21; TAAR1 ag: 158*

How did Cc1ccc(C(=O)OCC(=O)NNC(=O)c2ccccc2)c(O)c1 do in these assays?
TAAR1 antagonist: 6; M1 antag: -4; M1 ag: 0; CHRM1 PAM: 5; TAAR1 ag: 1

Results for O=C(COc1ccccc1)NC(=S)Nc1cccc2c(O)cccc12 ?
TAAR1 antagonist: 12; M1 antag: 3; M1 ag: 19*; CHRM1 PAM: 3; TAAR1 ag: 42*

Results for O=C(C1CCN(S(=O)(=O)c2cccc3cccnc23)CC1)N1CCCC1 ?
TAAR1 antagonist: 1; M1 antag: 0; M1 ag: -2; CHRM1 PAM: -2; TAAR1 ag: 2

How did COCCN1Cc2cccc(C(=O)Nc3cccc(-c4nc5ccccc5[nH]4)c3)c2C1=O do in these assays?
TAAR1 antagonist: 61*; M1 antag: 25; M1 ag: -3; CHRM1 PAM: -12; TAAR1 ag: 6

What do the screens show for `O=C(NNC(=O)c1ccccc1F)c1ccc(-n2cncn2)c([N+](=O)[O-])c1`?
TAAR1 antagonist: -13; M1 antag: 36*; M1 ag: 1; CHRM1 PAM: -12; TAAR1 ag: 2

Results for Cc1csc2c(N3CCN(C(=S)Nc4ccc(F)cc4F)CC3)ncnc12 ?
TAAR1 antagonist: 26; M1 antag: 38; M1 ag: 23*; CHRM1 PAM: -15; TAAR1 ag: 15

What do the screens show for `Cc1nc2c(OCc3cccc(Cl)c3)cccn2c1N(C)Cc1cccs1`?
TAAR1 antagonist: 25; M1 antag: 34*; M1 ag: -4; CHRM1 PAM: -13; TAAR1 ag: 4

How did Cc1nn(-c2ccccn2)c2c1-c1nc(N)ncc1CC2 do in these assays?
TAAR1 antagonist: -11; M1 antag: -7; M1 ag: -4; CHRM1 PAM: 6; TAAR1 ag: 8

How did O=S(=O)(O)c1cc(O)ccc1O do in these assays?
TAAR1 antagonist: 5; M1 antag: -24; M1 ag: 35*; CHRM1 PAM: -9; TAAR1 ag: 0

What do the screens show for `COc1cc(/C=N/N=C2/NC(=O)C(c3ccccc3)S2)ccc1O` (stereo unspecified)?
TAAR1 antagonist: -4; M1 antag: -6; M1 ag: -3; CHRM1 PAM: 7; TAAR1 ag: 1

What do the screens show for `CS(=O)(=O)c1ccc(Cl)c(NC(=O)CN2CCN(S(=O)(=O)/C=C/c3ccccc3)CC2)c1`?
TAAR1 antagonist: 3; M1 antag: -5; M1 ag: -3; CHRM1 PAM: 2; TAAR1 ag: 2

How did CN1OC[C@@H]2CN[C@H](c3ccc(-n4ccnc4)cc3)C[C@@H]21 do in these assays?
TAAR1 antagonist: -25; TAAR1 ag: 3

What do the screens show for `O=Cc1cscc1[B-](F)(F)F`?
TAAR1 antagonist: -3; TAAR1 ag: 0

How did CCN1CCN(c2nc(-c3ccc(F)cc3)cc(=O)[nH]2)CC1 do in these assays?
TAAR1 antagonist: -5; M1 antag: -8; M1 ag: -2; CHRM1 PAM: 10; TAAR1 ag: 4

Results for CCCOc1ccc(/C=N/NC(=O)c2ccc3c(c2)OCO3)c(OCCC)c1 ?
TAAR1 antagonist: -12; M1 antag: -28; M1 ag: 4; CHRM1 PAM: 32*; TAAR1 ag: 1

How did CCN(CC)c1ccc2cc(C=O)c(=O)oc2c1 do in these assays?
TAAR1 antagonist: 36; M1 antag: 19; M1 ag: 53*; CHRM1 PAM: -18; TAAR1 ag: 73*

How did Cc1ccc(NC(=O)C2=CC(c3ccc(C)cc3)=NS(=O)(=O)N2C)cc1 do in these assays?
TAAR1 antagonist: 17; M1 antag: 36*; M1 ag: 4; CHRM1 PAM: -23; TAAR1 ag: 2

How did Cc1ccccc1OCC(=O)NCCCNC(=O)c1ccncc1 do in these assays?
TAAR1 antagonist: -16; M1 antag: -22; M1 ag: 3; CHRM1 PAM: 28*; TAAR1 ag: -3

How did Cc1csc(NC(=O)CSc2nnc(-c3ccoc3C)o2)n1 do in these assays?
TAAR1 antagonist: -5; M1 antag: -13; M1 ag: -1; CHRM1 PAM: 6; TAAR1 ag: 3

What do the screens show for `CC1CCN(CC(C)OC(=O)c2ccc3c(c2)OCCO3)CC1` (stereo unspecified)?
TAAR1 antagonist: -32; M1 antag: 67*; M1 ag: -14; CHRM1 PAM: -32; TAAR1 ag: 9

Results for COc1cccc(OC)c1OCCCCCCN1CCN(C)CC1 ?
TAAR1 antagonist: -23; M1 antag: -17; M1 ag: -11; CHRM1 PAM: 2; TAAR1 ag: 4

How did Cc1ccc(F)cc1C(=O)N1CCCC(C)(C(=O)NS(=O)(=O)C2CC2)C1 (stereo unspecified) do in these assays?
TAAR1 antagonist: 9; M1 antag: -12; M1 ag: -4; CHRM1 PAM: 10; TAAR1 ag: 2

Results for CN(C)/C=N/NC(=O)C1Cc2c(ccc3ccccc23)O1 (stereo unspecified) ?
TAAR1 antagonist: -21; M1 antag: -11; M1 ag: -4; CHRM1 PAM: 7; TAAR1 ag: 8

What do the screens show for `COC(=O)c1cccc(C23CC4(C2)[C@H](CN(C)[C@@H]4c2ccccc2)C3c2ccccc2)c1` (stereo partly specified)?
TAAR1 antagonist: 0; M1 antag: 64*; M1 ag: -14; CHRM1 PAM: -39; TAAR1 ag: -2

What do the screens show for `CC(C)(C)c1ccc(C(O)c2ncc(-c3cccc(F)c3)[nH]2)cc1` (stereo unspecified)?
TAAR1 antagonist: -1; M1 antag: -4; M1 ag: -3; CHRM1 PAM: -2; TAAR1 ag: 6

Results for Cn1c(N)c(C(=O)COC(=O)CC2CC3CCC2C3)c(=O)n(C)c1=O (stereo unspecified) ?
TAAR1 antagonist: -5; M1 antag: 20; M1 ag: -3; CHRM1 PAM: -9; TAAR1 ag: 40*

Results for COc1ccc(NC(=O)c2cccnc2N2CCOCC2)cc1 ?
TAAR1 antagonist: 2; M1 antag: -12; M1 ag: -4; CHRM1 PAM: 9; TAAR1 ag: 2

What do the screens show for `COc1ccc(CCNC(=O)Cn2cnc3sc(C)c(-c4ccc(F)cc4)c3c2=O)cc1OC`?
TAAR1 antagonist: 11; M1 antag: 4; M1 ag: 18*; CHRM1 PAM: 1; TAAR1 ag: 54*

Assay outcomes from PubChem BioAssay.
